Measurements published in ChEMBL document CHEMBL4229468, “Novel cinnamaldehyde-based aspirin derivatives for the treatment of colorectal cancer” (Bioorg Med Chem Lett, 2018).

Legend:
[1] = tested on: HCT-8; experiment: Antiproliferative activity against human HCT8 cells after 72 hrs by MTT assay; format: functional, cell-based; conditions: HCT-8, 72 h
Method in brief: (§1)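 MTT proliferation assay (details in supplement); positive control 5-FU; mixture comparator ASA + CA physical mixture at 1:1 mole ratio; IC50 = concentration inhibiting 50% of proliferation; mean ± SD from three independent experiments.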

[2] = tested on: DLD-1; experiment: Antiproliferative activity against human DLD1 cells after 72 hrs by MTT assay; format: functional, cell-based; conditions: DLD-1, 72 h
Method in brief: (§2)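 MTT proliferation assay on colorectal cancer (DLD-1) or non-tumorigenic colon (CCD841) cells. IC50 is the drug concentration inhibiting 50% of cell proliferation, given as the mean ± SD of three independent experiments.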

[3] = tested on: CCD-841CoN; experiment: Antiproliferative activity against human CCD-841-CoN cells after 72 hrs by MTT assay; format: cell-based; method in brief: as §2
[4] = tested on: HCT-8; experiment: Antiproliferative activity against human HCT8 cells after 72 hrs in presence of aspirin by MTT assay; format: functional, cell-based; conditions: HCT-8, 72 h
Method in brief: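 MTT proliferation assay in HCT-8 colorectal cancer cells, run on a physical mixture with aspirin at a 1:1 mole ratio. IC50 is the concentration inhibiting 50% of cell proliferation, given as the mean ± SD of three independent experiments.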

[5] = tested on: HCT-8; experiment: Antiproliferative activity against human HCT8 cells after 72 hrs in presence of cinnamaldehyde by MTT assay; format: functional, cell-based; conditions: HCT-8, 72 h; method in brief: as §1
[6] = tested on: HCT-8; experiment: Potency index, ratio of 5-FU IC50 to test compound IC50 for human HCT8 cells; format: functional
[7] = Selectivity index, ratio of IC50 for human CCD-841-CoN cells to IC50 for human HCT8 cells; format: toxicity; conditions: CCD-841-CoN cells versus HCT8 cells, read-out: Ratio IC50
[8] = Selectivity index, ratio of IC50 for human CCD-841-CoN cells to IC50 for human DLD1 cells; format: toxicity; conditions: CCD-841-CoN cells versus DLD1 cells, read-out: Ratio IC50
Method in brief: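 MTT IC50 in DLD-1 and non-tumorigenic CCD841 colon cells; IC50 = concentration inhibiting 50% proliferation; mean ± SD, three independent experiments.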

[9] = tested on: HCT-8; experiment: Antitumor activity against human HCT8 cells xenografted in BALB/c nude mouse assessed as tumor weight at 60 mg/kg, ip administered daily for 32 days measured every 4 days during compound dosing relative to control; format: functional
Method in brief: (§3)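 HCT-8 cells inoculated subcutaneously; after solid tumours established, mice randomized to daily intraperitoneal dosing at 60 mg/kg or vehicle Tween 80/PBS (5:95) for 32 consecutive days; tumour volume, tumour weight and body weight recorded; n = 6 per group; mean ± SD; P vs vehicle.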

[10] = tested on: Mus musculus; experiment: Toxicity in BALB/c nude mouse xenografted with human HCT8 cells assessed as change in body weight at 60 mg/kg, ip administered daily for 32 days; format: organism-based; conditions: in vivo, 768 h; method in brief: as §3
[11] = tested on: HCT-8; experiment: Cell cycle arrest in human HCT8 cells assessed as accumulation at G1 phase after 24 hrs by propidium iodide staining-based flow cytometric method; format: functional
[12] = tested on: HCT-8; experiment: Cell cycle arrest in human HCT8 cells assessed as accumulation at G1 phase at 3 uM after 24 hrs by propidium iodide staining-based flow cytometric method (reference value: 40.05%); format: functional
[13] = tested on: HCT-8; experiment: Cell cycle arrest in human HCT8 cells assessed as accumulation at S phase at 3 uM after 24 hrs by propidium iodide staining-based flow cytometric method (reference value: 36.19%); format: functional
[14] = tested on: HCT-8; experiment: Cell cycle arrest in human HCT8 cells assessed as accumulation at G2 phase at 3 uM after 24 hrs by propidium iodide staining-based flow cytometric method (reference value: 23.77%); format: functional
[15] = tested on: HCT-8; experiment: Cell cycle arrest in human HCT8 cells assessed as accumulation at G1 phase at 6 uM after 24 hrs by propidium iodide staining-based flow cytometric method (reference value: 40.05%); format: functional
[16] = tested on: HCT-8; experiment: Cell cycle arrest in human HCT8 cells assessed as accumulation at S phase at 6 uM after 24 hrs by propidium iodide staining-based flow cytometric method (reference value: 36.19%); format: functional
[17] = tested on: HCT-8; experiment: Cell cycle arrest in human HCT8 cells assessed as accumulation at G2 phase at 6 uM after 24 hrs by propidium iodide staining-based flow cytometric method (reference value: 23.77%); format: functional
[18] = tested on: HCT-8; experiment: Cell cycle arrest in human HCT8 cells assessed as accumulation at G1 phase at 12 uM after 24 hrs by propidium iodide staining-based flow cytometric method (reference value: 40.05%); format: functional
[19] = tested on: HCT-8; experiment: Cell cycle arrest in human HCT8 cells assessed as accumulation at S phase at 12 uM after 24 hrs by propidium iodide staining-based flow cytometric method (reference value: 36.19%); format: functional
[20] = tested on: HCT-8; experiment: Cell cycle arrest in human HCT8 cells assessed as accumulation at G2 phase at 12 uM after 24 hrs by propidium iodide staining-based flow cytometric method (reference value: 23.77%); format: functional
[21] = tested on: HCT-8; experiment: Induction of apoptosis in human HCT8 cells after 24 hrs by annexin V-FITC/propidium iodide staining-based flow cytometric method; format: functional, cell-based
[22] = tested on: HCT-8; experiment: Induction of apoptosis in human HCT8 cells assessed as early apoptotic cells at 3 uM after 24 hrs by annexin V-FITC/propidium iodide staining-based flow cytometric method (reference value: 0.25%); format: functional
[23] = tested on: HCT-8; experiment: Induction of apoptosis in human HCT8 cells assessed as early apoptotic cells at 6 uM after 24 hrs by annexin V-FITC/propidium iodide staining-based flow cytometric method (reference value: 0.25%); format: functional
[24] = tested on: HCT-8; experiment: Induction of apoptosis in human HCT8 cells assessed as early apoptotic cells at 12 uM after 24 hrs by annexin V-FITC/propidium iodide staining-based flow cytometric method (reference value: 0.25%); format: functional
[25] = tested on: HCT-8; experiment: Induction of apoptosis in human HCT8 cells assessed as early apoptotic cells at 6 uM after 24 hrs in presence of ROS scavenger NAC by annexin V-FITC/propidium iodide staining-based flow cytometric method (reference value: 0.25%); format: functional
[26] = tested on: HCT-8; experiment: Induction of apoptosis in human HCT8 cells assessed as late apoptotic cells at 6 uM after 24 hrs in presence of ROS scavenger NAC by annexin V-FITC/propidium iodide staining-based flow cytometric method (reference value: 5.42%); format: functional
[27] = tested on: HCT-8; experiment: Induction of apoptosis in human HCT8 cells assessed as upregulation of cleaved caspase-3 levels after 24 hrs by Western blot method; format: functional, cell-based
Method in brief: (§4)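 Cells treated 24 h with 0, 3, 6, 12 μM or control (0.1% DMSO); whole-cell lysates immunoblotted for cleaved caspase 3 and PARP.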

[28] = tested on: HCT-8; experiment: Induction of apoptosis in human HCT8 cells assessed as upregulation of cleaved PARP levels after 24 hrs by Western blot method; format: functional, cell-based; method in brief: as §4
[29] = tested on: HCT-8; experiment: Induction of reactive oxygen species formation in human HCT8 cells at 3 uM after 24 hrs by DCFH-DA dye-based flow cytometric method (reference value: 3.67%); format: functional
Method in brief: (§5)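 Cells treated 24 h with 0, 3, 6 or 12 μM, stained with fluorogenic 2',7'-dichlorofluorescin diacetate; ROS level read by flow cytometry.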

[30] = tested on: HCT-8; experiment: Induction of reactive oxygen species formation in human HCT8 cells at 6 uM after 24 hrs by DCFH-DA dye-based flow cytometric method (reference value: 3.67%); format: functional; method in brief: as §5
[31] = tested on: HCT-8; experiment: Induction of reactive oxygen species formation in human HCT8 cells at 12 uM after 24 hrs by DCFH-DA dye-based flow cytometric method (reference value: 3.67%); format: functional; method in brief: as §5
[32] = tested on: HCT-8; experiment: Induction of apoptosis in human HCT8 cells assessed as late apoptotic cells at 3 uM after 24 hrs by annexin V-FITC/propidium iodide staining-based flow cytometric method (reference value: 2.40%)
[33] = tested on: HCT-8; experiment: Induction of apoptosis in human HCT8 cells assessed as late apoptotic cells at 6 uM after 24 hrs by annexin V-FITC/propidium iodide staining-based flow cytometric method (reference value: 2.40%)
[34] = tested on: HCT-8; experiment: Induction of apoptosis in human HCT8 cells assessed as late apoptotic cells at 12 uM after 24 hrs by annexin V-FITC/propidium iodide staining-based flow cytometric method (reference value: 2.40%)

In the case of O=c1[nH]cc(F)c(=O)[nH]1 [FLUOROURACIL], the IC50 [1] is reported as 28.9 µM, the IC50 [2] is reported as 33 µM and the IC50 [3] is reported as 35.7 µM.

With COc1ccc(OC(=O)c2ccccc2OC(C)=O)c(/C=C/C=O)c1 the IC50 [1] was 9.3 µM.

Work on COc1ccc(/C=C/C=O)c(OC(=O)c2ccccc2OC(C)=O)c1 yielded an IC50 [1] of 15.8 µM.

With CC(=O)Oc1ccccc1C(=O)Oc1ccc(C)cc1/C=C/C=O the IC50 [1] was 8.5 µM.

COC(=O)c1ccccc1OC(C)=O gave an IC50 [1] of over 100 µM.

O=C/C=C/c1ccccc1 [CINNAMALDEHYDE] gave an IC50 [1] of 29.4 µM and an IC50 [4] of 15.6 µM.

COc1cccc(/C=C/C=O)c1OC(=O)c1ccccc1OC(C)=O gave an IC50 [1] of 17.6 µM.

CC(=O)Oc1ccccc1C(=O)O [ASPIRIN] gave an IC50 [1] of over 100 µM and an IC50 [5] of 15.6 µM.

For CC(=O)Oc1ccccc1C(=O)Oc1ccc(Br)cc1/C=C/C=O, the IC50 [1] was 5.6 µM.

Compound CC(=O)Oc1ccccc1C(=O)Oc1ccc(F)cc1/C=C/C=O has an IC50 [1] of 2.6 µM, an IC50 [2] of 4.3 µM and an IC50 [3] of 30.7 µM. The “Ratio IC50” value [6] was 11, the selectivity ratio [7] was 11 and the selectivity ratio [8] was 7. For the same compound, the Activity [9] was 47%, the Activity [10] was “Non-Toxic” and the Activity [11] was “Dose-dependent effect”. The Activity [12] was 43.17%, the Activity [13] was 35.89% and the Activity [14] was 20.94%. The Activity [15] was 48.66%, the Activity [16] was 38.71% and the Activity [17] was 12.63%. For the same compound, the Activity [18] was 51.62%, the Activity [19] was 36.15% and the Activity [20] was 12.23%. For the same compound, the Activity [21] was “Dose-dependent effect”, the Activity [22] was 8.69% and the Activity [23] was 15.56%. For the same compound, the Activity [24] was 15.84%, the Activity [25] was 7.4% and the Activity [26] was 5.58%. For the same compound, the Activity [27] was “Dose-dependent effect”, the Activity [28] was “Dose-dependent effect” and the Activity [29] was 18.67%. It also gave an Activity [30] of 25.07%, an Activity [31] of 47.83% and an Activity [32] of 5.42%. It also gave an Activity [33] of 17.03% and an Activity [34] of 27.71%.

Work on CC(=O)Oc1ccccc1C(=O)Oc1ccccc1/C=C/C=O yielded an IC50 [1] of 20.3 µM.

Work on CC(=O)Oc1ccc(F)cc1/C=C/C=O yielded an IC50 [1] of 10.5 µM.

For CC(=O)Oc1ccccc1C(=O)Oc1ccc(Cl)cc1/C=C/C=O, the IC50 [1] was 4.3 µM.
